Results taken from ChEMBL document CHEMBL1133588 (J Med Chem, 2000).
pKi: −log10 of the molar value.

Tests used:
Type in all cases: tissue-based
[1] = target: Sodium-dependent dopamine transporter (Rattus norvegicus, UniProt P23977); test: Displacement of [3H]WIN-35428 from the dopamine transporter in rat caudate putamen
Outline: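 Male Sprague-Dawley rat caudate putamen, fresh washed membranes in Krebs-HEPES pH 7.4, 0.5% w/v. Filtration on BSA-soaked GF/B filters. Three experiments in triplicate; Ki from nonlinear least-squares fitting of pooled replicates.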

[2] = target: T1, Muscarinic acetylcholine receptor M1 (Rattus norvegicus, UniProt P08482); test: Binding affinity at Muscarinic acetylcholine receptor M1 in Rat brain homogenate by [3H]pirenzepine displacement.
T1 sequence (P08482 whole entry): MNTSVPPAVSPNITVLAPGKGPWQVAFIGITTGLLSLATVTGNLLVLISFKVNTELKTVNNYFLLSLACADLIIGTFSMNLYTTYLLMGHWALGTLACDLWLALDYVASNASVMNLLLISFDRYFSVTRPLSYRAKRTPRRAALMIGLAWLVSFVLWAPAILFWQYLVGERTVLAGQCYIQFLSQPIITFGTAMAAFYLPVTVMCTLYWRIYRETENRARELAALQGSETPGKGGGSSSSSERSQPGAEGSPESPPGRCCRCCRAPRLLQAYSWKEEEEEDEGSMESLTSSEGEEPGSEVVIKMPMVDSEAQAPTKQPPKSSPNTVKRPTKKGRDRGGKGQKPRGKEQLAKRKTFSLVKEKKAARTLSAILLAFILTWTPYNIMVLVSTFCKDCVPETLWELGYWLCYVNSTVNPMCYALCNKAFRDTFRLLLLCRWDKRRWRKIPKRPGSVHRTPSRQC

[3] = target: T1, Muscarinic acetylcholine receptor M1; test: Compound is tested for displacement of [3H]pirenzepine at […] in Rat brain homogenate.
Outline: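 Whole rat brain minus cerebellum, homogenised in 10 mM Tris-HCl/320 mM sucrose pH 7.4; 10000g pellet. Binding in 10 mM Tris-HCl with 5 mM MgCl2, […], [3H]pirenzepine 3 nM final, 1 h at 37 °C. Competitor 0.01 nM–100 µM. Filtration through PEI-soaked GF/B filters. At least three experiments in triplicate; Ki from nonlinear curve fitting.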

Sequence of Sodium-dependent dopamine transporter (P23977 whole entry): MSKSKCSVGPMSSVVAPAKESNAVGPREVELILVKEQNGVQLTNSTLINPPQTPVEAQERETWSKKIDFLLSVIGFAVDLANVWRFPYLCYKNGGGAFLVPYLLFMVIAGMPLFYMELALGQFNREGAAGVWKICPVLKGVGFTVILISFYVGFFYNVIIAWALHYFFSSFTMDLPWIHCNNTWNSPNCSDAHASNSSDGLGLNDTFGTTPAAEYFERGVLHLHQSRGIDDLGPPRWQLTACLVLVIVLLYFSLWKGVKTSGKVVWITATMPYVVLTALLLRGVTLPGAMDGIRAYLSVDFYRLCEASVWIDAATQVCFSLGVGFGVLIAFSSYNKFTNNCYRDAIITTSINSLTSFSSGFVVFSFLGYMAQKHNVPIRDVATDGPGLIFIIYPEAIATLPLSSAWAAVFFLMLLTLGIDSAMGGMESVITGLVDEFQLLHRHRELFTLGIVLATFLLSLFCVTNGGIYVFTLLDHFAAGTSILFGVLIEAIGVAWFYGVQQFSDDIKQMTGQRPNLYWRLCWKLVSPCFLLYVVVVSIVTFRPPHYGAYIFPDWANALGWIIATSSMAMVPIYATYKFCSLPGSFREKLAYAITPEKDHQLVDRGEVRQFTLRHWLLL

Structure (SMILES) | pKi [1] | pKi [2] | pKi [3]
CC(C)[C@@H](N)CN1C2CCC1CC(OC(c1ccc(F)cc1)c1ccc(F)cc1)C2 (stereo not given in full) | 7.25 | 5.66 | –
CC[C@H](CN1C2CCC1CC(OC(c1ccc(F)cc1)c1ccc(F)cc1)C2)c1ccccc1 (stereo not given in full) | 6.64 | 5.63 | –
CC[C@@H](CN1C2CCC1CC(OC(c1ccc(F)cc1)c1ccc(F)cc1)C2)c1ccccc1 (stereo not given in full) | 6.40 | 5.84 | –
Fc1ccc(C(OC2CC3CCC(C2)N3CCCc2ccccc2)c2ccc(F)cc2)cc1 (stereo not given) | – | – | 6.51
Fc1ccc(C(OC2CC3CCC(C2)N3)c2ccc(F)cc2)cc1 (stereo not given) | – | 6.69 | –
C=CCCN1C2CCC1CC(OC(c1ccc(F)cc1)c1ccc(F)cc1)C2 (stereo not given) | 7.50 | 6.56 | –
Fc1ccc(C(OC2CC3CCC(C2)N3Cc2ccccc2)c2ccc(F)cc2)cc1 (stereo not given) | – | – | 5.99
O=[N+]([O-])c1ccc(CCCCN2[C@@H]3CC[C@H]2C[C@@H](OC(c2ccc(F)cc2)c2ccc(F)cc2)C3)cc1 | – | 6.52 | –
O=[N+]([O-])c1ccc(-c2ccc(COCCN3C4CCC3CC(OC(c3ccc(F)cc3)c3ccc(F)cc3)C4)cc2)cc1 (stereo not given) | – | – | 6.34
CCCCN1C2CCC1CC(OC(c1ccc(F)cc1)c1ccc(F)cc1)C2 (stereo not given) | – | 6.40 | –
NCCN1[C@@H]2CC[C@H]1C[C@@H](OC(c1ccc(F)cc1)c1ccc(F)cc1)C2 | 7.86 | 5.90 | –
Fc1ccc(C(OC2CC3CCC(C2)N3C/C=C/c2ccccc2)c2ccc(F)cc2)cc1 (stereo not given) | 7.06 | – | 6.40
C=CCN1C2CCC1CC(OC(c1ccc(F)cc1)c1ccc(F)cc1)C2 (stereo not given) | – | 6.75 | –
CC(C)[C@H](N)CN1C2CCC1CC(OC(c1ccc(F)cc1)c1ccc(F)cc1)C2 (stereo not given in full) | 7.53 | 5.40 | –
Fc1ccc(CN2C3CCC2CC(OC(c2ccc(F)cc2)c2ccc(F)cc2)C3)cc1 (stereo not given) | – | – | 5.81
C[C@H](CN1C2CCC1CC(OC(c1ccc(F)cc1)c1ccc(F)cc1)C2)c1ccccc1 (stereo not given in full) | 6.52 | 5.72 | –
Nc1ccc(CCCCN2[C@@H]3CC[C@H]2C[C@@H](OC(c2ccc(F)cc2)c2ccc(F)cc2)C3)cc1 | – | 6.87 | –
Fc1ccc(C(OC2CC3CCC(C2)N3Cc2ccc(Cl)c(Cl)c2)c2ccc(F)cc2)cc1 (stereo not given) | 6.41 | 5.41 | –
Fc1ccc(C(OC2CC3CCC(C2)N3CC2CC2)c2ccc(F)cc2)cc1 (stereo not given) | – | – | 6.59
Fc1ccc(C(O[C@H]2C[C@H]3CC[C@@H](C2)N3CCc2c[nH]c3ccccc23)c2ccc(F)cc2)cc1 | 7.35 | – | 5.48
Fc1ccc(C(OC2CC3CCC(C2)N3Cc2cccc3ccccc23)c2ccc(F)cc2)cc1 (stereo not given) | 6.44 | 5.75 | –
C[C@@H](CN1C2CCC1CC(OC(c1ccc(F)cc1)c1ccc(F)cc1)C2)c1ccccc1 (stereo not given in full) | 6.32 | 6.41 | –
Fc1ccc(CCCN2C3CCC2CC(OC(c2ccc(F)cc2)c2ccc(F)cc2)C3)cc1 (stereo not given) | – | – | 6.16
